M4 ag: agonists of human muscarinic M4 receptor (CHRM4). P08173. CHO-K1 hM4/Gqi5, Fluo-8 calcium fluorescence; vehicle 0%, full acetylcholine response 100%. activation, % at 3 µM. actives 0.14% (n = 360,000). AID 624127;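 active = activation above the run mean over all test wells plus 3 SD, cut at about 32% in these data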;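 note: peak over basal fluorescence ratio per well then scaled between controls; 0% = DMSO wells and 100% = acetylcholine at EC100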
CHRM5 PAM: potentiates acetylcholine response at human M5 receptor; P08912; CHO-K1 hM5, Fluo-8 calcium, ACh EC20 PAM; 0% = ACh EC20, 100% = ACh EC100; activation, % at 3 µM; actives 0.3% (n = 360,000); AID 624038;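 active = activation above the run cutoff, the mean activation of all test compounds plus 3 SD, cut at about 18% in these data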
Target sequence (P08912 whole entry, looked up): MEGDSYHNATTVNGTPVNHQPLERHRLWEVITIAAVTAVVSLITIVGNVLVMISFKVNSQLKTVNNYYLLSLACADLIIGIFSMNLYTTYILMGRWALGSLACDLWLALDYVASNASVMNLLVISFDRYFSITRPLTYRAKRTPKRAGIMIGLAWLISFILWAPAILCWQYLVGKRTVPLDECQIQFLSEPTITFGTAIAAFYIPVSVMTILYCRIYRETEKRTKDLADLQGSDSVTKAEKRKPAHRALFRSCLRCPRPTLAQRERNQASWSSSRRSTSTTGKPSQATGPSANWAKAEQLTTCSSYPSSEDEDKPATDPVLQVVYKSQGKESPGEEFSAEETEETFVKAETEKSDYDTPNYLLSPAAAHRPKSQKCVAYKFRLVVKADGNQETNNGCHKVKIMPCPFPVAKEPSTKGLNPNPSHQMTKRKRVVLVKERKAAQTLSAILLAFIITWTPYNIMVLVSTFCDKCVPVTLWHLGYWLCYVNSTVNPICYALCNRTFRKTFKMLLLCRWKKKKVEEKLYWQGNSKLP
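System – CHO-K1 hM5 cells · Compound – 3 µM, single dose · Incubation – compound preincubation 140 s before EC20 acetylcholine addition · Technique – Fluo-8 calcium fluorescence · Measure – Max/basal fluorescence ratio as % of EC20–EC100 ACh window · Benchmarks – low control EC20 acetylcholine (0%), high control EC100 acetylcholine (100%) · Replication – singlicate, one well per test compound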
M4 antag: antagonists of human muscarinic M4 receptor (CHRM4); inhibition, % at 3 µM; CHO-hM4 cells, ACh EC80, Fluo-8 calcium fluorescence; P08173; actives 0.73% (n = 360,000);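 active = inhibition above its plate's cutoff, the mean inhibition of sample wells plus 3 SD, cut at about 27% in these data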;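 note: 0% = acetylcholine EC80 with DMSO and 100% = DMSO without agonist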
CHRM5 agonist: agonists of human muscarinic M5 receptor (CHRM5). AID 624037. P08912. actives 0.19% (n = 360,000). activation, % at 3 µM. CHO-K1 hM5 cells, Fluo-8 calcium fluorescence; 0% DMSO wells, 100% maximal acetylcholine response;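 active = activation above the run's mean over test compounds plus 3 SD, cut at about 23% in these data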;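 note: signal is peak over basal fluorescence ratio across the kinetic read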
M4 PAM: CHRM4 positive allosteric modulation; P08173; CHO-K1 hM4/Gqi5, Fluo-8 calcium fluorescence, ACh EC20; 0% = ACh EC20, 100% = maximal ACh; activation, % at 3 µM; actives 0.4% (n = 360,000);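 active = activation above its plate's cutoff, the mean activation of sample wells plus 3 SD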
M5 antag: CHRM5 antagonism in calcium assay; P08912; CHO-hM5 cells, Fluo-8 calcium fluorescence, ACh EC80; inhibition, % at 3 µM; actives 0.59% (n = 360,000); AID 624040;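 active = inhibition above a per-plate cutoff, the mean of that plate's test compounds plus 3 SD, cut at about 27% in these data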;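 note: 0% = acetylcholine EC80 with DMSO and 100% = DMSO without agonist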
* marks the source's active call; other numbers are inactive results. Only some compounds are listed: those with a hit (about 1.8% of all), similar ones and a draw of the others.

SMILES | M4 ag | CHRM5 PAM | M4 antag | CHRM5 agonist | M4 PAM | M5 antag
CCc1nn(-c2cc(Cl)ccc2OC)c2c1C(=O)CCC2 | -1 | 18* | -2 | -5 | 10 | -11
O=C(CN1CCN(c2ccc([N+](=O)[O-])cc2)CC1)c1ccccc1 | 2 | -4 | 29* | -3 | -16 | 9
Oc1ccccc1CNc1ccc(Br)cn1 | 1 | -20 | 33* | 1 | -17 | 22
O=C(Nc1ccc(F)c(Cl)c1)C1CCCN(C2=NS(=O)(=O)c3ccccc32)C1 (stereo not given) | 2 | 13 | -10 | 0 | 24* | -10
CN(C)C(=O)C(=O)c1cccn1-c1ccccc1C#N | 1 | -6 | -10 | -3 | 1 | 11
CCC[N+]1(CC#CCC(c2ccccc2)c2ccccc2)CCCCC1 | 1 | -15 | 27* | -5 | -18 | 14
Oc1ccc(Cl)cc1CNCc1ccc(Cl)cc1 | 8 | 0 | -1 | 11 | 5 | 9
Cc1cc(N2C(=O)C(O)=C(C(=O)c3cccs3)C2c2ccccc2)no1 (stereo not given) | -3 | 7 | 0 | 3 | 4 | 1
CN(Cc1ccc(Br)cc1)CC(O)COc1cccc(Br)c1 (stereo not given) | 2 | 17 | -19 | -3 | -3 | -10
Cc1cccc2sc(N(CCCN(C)C)C(=O)c3ccc(Cl)s3)nc12 | 8 | -35 | 24 | -17 | -49 | 12
O=C(C(=O)N(Cc1ccccc1)Cc1ccccc1)c1c(-c2ccccc2)[nH]c2ccccc12 | 19 | -17 | 31* | 4 | -12 | 21
CC(=NNc1nc2ccccc2s1)c1ncccn1 | 12 | 1 | 48* | 11 | 0 | 16
NC(=NCc1ccccc1)NN=Cc1ccnc2ccccc12 | 9 | -7 | -9 | 2 | -2 | 2
CCc1nnc(NC(=O)CCC(=O)NCCc2ccccc2)s1 | 0 | 5 | -7 | -1 | -2 | -7
Cc1ccc2oc(C(=O)Nc3ccc(S(=O)(=O)Nc4onc(C)c4C)cc3)c(C)c2c1 | 0 | 48* | 2 | 0 | 1 | 13
CCC1CCCCN1C(=S)NC(=O)c1cccs1 (stereo not given) | 0 | 6 | 8 | -1 | -1 | 1
N#Cc1ccc(-c2nc3ccc(Br)cn3c2Cc2ccccc2)cc1 | 1 | -2 | -3 | -1 | -2 | -2
Fc1ccc(C2CCNCC2COc2ccc3c(c2)OCO3)cc1 (stereo not given) | 12 | -17 | 20 | 2 | -19 | 20
NS(=O)(=O)c1cccc(NC(=O)CSc2nc3ccccc3c(=O)n2CC2CCCO2)c1 (stereo not given) | 1 | 2 | -4 | -1 | 1 | 7
CC1CCN(c2c(NCC3CCC(C(=O)N4CCCCC4)CC3)c(=O)c2=O)CC1 (stereo not given) | 2 | -12 | -1 | -1 | -9 | -1
O=S(=O)(O)c1cc(O)ccc1O | 2 | -13 | -8 | 36* | 0 | -10
O=C1c2cccc3c(O)ccc(c23)C(=O)N1Cc1ccccc1 | 178* | -34 | 47* | 173* | -28 | 56*
COc1ccc(Cl)cc1NC(=O)CN1C(=O)NC2(CCCC2)C1=O | 0 | -3 | 14 | -3 | -8 | 5
CC(=O)Nc1ccc(NC(=O)Nc2cccc(Cl)c2)cc1 | 3 | -5 | -3 | 3 | -2 | 4
COCCCN(C(=O)c1cc(C)oc1C)c1c(N)n(CC(C)C)c(=O)[nH]c1=O | 0 | -13 | 0 | 2 | 1 | 9
SMILES | M4 ag | CHRM5 PAM | M4 antag | CHRM5 agonist | M4 PAM | M5 antag
O=C(CNC1CCCCC1)Nc1cccc([N+](=O)[O-])c1 | 1 | 3 | 0 | 0 | 0 | 5
CC(NCCC(c1ccccc1)c1ccccc1)c1ccccc1 (stereo not given) | 9 | -14 | 45* | 4 | -16 | 9
CCCCn1c(N)c(N(CCC(C)C)C(=O)C(C)N2C(=O)c3ccccc3C2=O)c(=O)[nH]c1=O (stereo not given) | 0 | 1 | -21 | -1 | 22* | 4
CCN(CC)CC#CC(O)(c1ccccc1)c1ccccc1 | 0 | -16 | 88* | -11 | -24 | 98*
CCc1c(O)nc(SCC(=O)Nc2ccc(OC)cc2)n(C2CCCCC2)c1=O | -2 | 0 | -7 | 3 | 8 | 0
Cc1cc(C)c(OCCOCCN2CCCC2)c(C)c1 | 1 | 2 | -1 | -12 | -17 | 8
CCOC(=O)N1CCN(c2ncnc3c2[nH]c2ccc(F)cc23)CC1 | 12 | -37 | 9 | -1 | -10 | 1
Cn1c(SCC(=O)NC(=O)Nc2ccccc2)nnc1-c1ccncc1 | 0 | 7 | -8 | 0 | -5 | -4
CC(=O)Nc1nc(-c2ccc([N+](=O)[O-])cc2)cs1 | 1 | -6 | -5 | -1 | 1 | -10
CCN(CC)CCCN(C(=O)c1ccc(OC)cc1)c1nc(-c2ccc(OC)cc2)cs1 | 10 | -1 | 29* | -19 | 49* | 6
CCOC(=O)Cc1csc(NC(=O)Nc2cccc(Cl)c2)n1 | 17 | -18 | 0 | 5 | -9 | 29*
COc1cccc(C(=O)NCCSCc2ccccc2Cl)c1 | 2 | 18* | -9 | -6 | -5 | -7
Cc1nc(N)sc1C(=O)N/N=C/c1ccccc1[N+](=O)[O-] | 3 | 12 | -11 | 1 | 22* | -11
O=C(CSCc1ccc(F)cc1)N1CCN(c2ccccc2)CC1 | 5 | 12 | -14 | -4 | 30* | -4
CC1CCCN(CCC(=O)c2ccccc2)C1 (stereo not given) | 1 | -3 | 2 | 4 | 9 | 2
O=C(C1CCCO1)N1CCC(O)(c2ccccc2)CC1 (stereo not given) | 1 | 3 | 4 | 2 | 20* | -4
COc1ccc(NC(=S)NC(NC(=O)c2cccc(C)c2)C(Cl)(Cl)Cl)c([N+](=O)[O-])c1 (stereo not given) | 3 | -7 | -3 | 1 | 1 | -2
Cc1ccc(-n2c(-c3ccc(Br)cc3)c[n+]3c2CCc2ccc4cccnc4c2-3)cc1 | 4 | -20 | 41* | -8 | -31 | 36*
COc1ccc(CN(C)C(=O)c2ccc(NS(=O)(=O)c3ccc(F)cc3)cc2)c(OC)c1 | 3 | -9 | 13 | 1 | -9 | 3
CNC(=S)N1CCC(NC(=O)C(Cc2ccc(OC)cc2)NC(C)=O)CC1 (stereo not given) | 1 | 8 | -3 | 2 | -1 | -1

Source: PubChem (The Scripps Research Institute Molecular Screening Center)
